Our source for the MIC99 values is ChEMBL document CHEMBL4411332, “Deciphering the Role of Intramolecular Networking in Cholic Acid-Peptide Conjugates on the Lipopolysaccharide Surface in Combating Gram-Negative Bacterial Infections” (J Med Chem, 2019).

The structures appear in SMILES notation. In brackets after ≈: the same amount, converted by molar mass. Activity calls are given as the source filed them. The rule behind the calls is not given here.

The subject of this test is Escherichia coli. Briefly: Antibacterial activity against Escherichia coli by broth dilution assay. It is filed as functional. In outline:
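MIC99 by broth-dilution assay; antibacterial and culture details are in the Supporting Information.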

`C[C@H](CCC(=O)OCc1ccccc1)[C@H]1CC[C@H]2[C@@H]3[C@H](OC(=O)CNC(=O)[C@@H](N)Cc4ccc(O)cc4)C[C@@H]4C[C@H](OC(=O)CNC(=O)[C@@H](N)Cc5ccc(O)cc5)CC[C@]4(C)[C@H]3C[C@H](OC(=O)CNC(=O)[C@@H](N)Cc3ccc(O)cc3)[C@]12C`: the MIC99 (commonly an inhibitory concentration at the 99% level, which refers to growth in some studies and to a panel of isolates in others) was “inactive”.
For `CSCC[C@H](N)C(=O)NCC(=O)O[C@@H]1CC[C@@]2(C)[C@@H](C1)C[C@@H](OC(=O)CNC(=O)[C@@H](N)CCSC)[C@@H]1[C@@H]2C[C@H](OC(=O)CNC(=O)[C@@H](N)CCSC)[C@]2(C)[C@@H]([C@H](C)CCC(=O)OCc3ccccc3)CC[C@@H]12`, the MIC99 is 8 to 128 µM (≈ 8.51 to 136 µg/mL).
For the molecule `C[C@H](CCC(=O)OCc1ccccc1)[C@H]1CC[C@H]2[C@@H]3[C@H](OC(=O)CNC(=O)[C@@H](N)Cc4ccccc4)C[C@@H]4C[C@H](OC(=O)CNC(=O)[C@@H](N)Cc5ccccc5)CC[C@]4(C)[C@H]3C[C@H](OC(=O)CNC(=O)[C@@H](N)Cc3ccccc3)[C@]12C`, the MIC99 entry is “inactive”.
